From ChEMBL document CHEMBL4340523, “Selective Inhibitors of Helicobacter pylori Methylthioadenosine Nucleosidase and Human Methylthioadenosine Phosphorylase” (J Med Chem, 2019) come the findings set out here.

Test [1] addresses T1, S-methyl-5'-thioadenosine phosphorylase (Homo sapiens, UniProt Q13126).
T1 sequence (Q13126 whole entry): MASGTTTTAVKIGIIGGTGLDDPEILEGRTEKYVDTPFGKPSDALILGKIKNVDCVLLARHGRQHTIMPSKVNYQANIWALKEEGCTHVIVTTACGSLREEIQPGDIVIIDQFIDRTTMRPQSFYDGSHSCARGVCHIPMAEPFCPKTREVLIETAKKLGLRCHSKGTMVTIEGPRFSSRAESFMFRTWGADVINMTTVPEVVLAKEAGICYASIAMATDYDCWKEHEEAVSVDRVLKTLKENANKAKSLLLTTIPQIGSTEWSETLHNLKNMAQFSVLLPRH
Briefly: Binding affinity to recombinant human N-terminal TEV cleavage site-fused-His6-tagged MTAP expressed in Escherichia coli BL21-CodonPlus(DE3)-RIPL competent cells assessed as reduction in MTA hydrolysis measured after 40 mins in presence of xanthine oxidase. The essentials: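 MTAP (His6-tagged, TEV site, 14 extra N-terminal residues) was Ni-NTA purified and charcoal-dialysed to remove adenine. Each 1 mL cuvette held 100 mM K2PO4, 1 mM DTT, 800 μM MTA, 3 nM MTAP, 1 unit xanthine oxidase and varying inhibitor. Xanthine oxidase coupling gave 2,8-dihydroxyadenine, read at 305 nm (ε 15.5 mM⁻¹ cm⁻¹). Rates were taken at 40 min after slow-onset equilibrium. Ki* came from a Morrison quadratic fit.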

A short description of test [2]: Binding affinity to recombinant Helicobacter pylori MTAN expressed in Escherichia coli BL21(DE3) assessed as reduction in MTA hydrolysis measured after 40 mins in presence of xanthine oxidase. The essentials:
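His-tagged HpMTAN was purified by Ni-NTA and freed of bound adenine by charcoal dialysis. Adenine was oxidized to 2,8-dihydroxyadenine and followed at 305 nm. Rates were read at 40 min, after slow-onset equilibrium, and fitted to the Morrison quadratic equation for Ki*.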

Test [3] is described as follows: Selectivity ratio of Kd for recombinant human N-terminal TEV cleavage site-fused-His6-tagged MTAP expressed in Escherichia coli BL21-CodonPlus(DE3)-RIPL competent cells to Kd for recombinant Helicobacter pylori MTAN expressed in Escherichia coli BL21(DE3). The essentials: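 Ratio of the human MTAP dissociation constant to the HpMTAN dissociation constant. Each constant came from xanthine oxidase-coupled 305 nm rates taken at 40 min after slow-onset equilibrium and fitted to the Morrison equation. The MTAP assay used 800 μM MTA and 3 nM enzyme in 100 mM K2PO4; the HpMTAN assay used 1 mM MTA and 0.6 nM enzyme in 100 mM HEPES pH 7.2 with 100 mM NaCl.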

The target of test [4] is T2, S-methyl-5'-thioadenosine phosphorylase (Homo sapiens) (UniProt Q13126).
T2 sequence (whole entry): T1 sequence (Q13126 whole entry)
Nature of the test: Binding affinity to recombinant human N-terminal TEV cleavage site-fused-His6-tagged MTAP expressed in Escherichia coli BL21-CodonPlus(DE3)-RIPL competent cells assessed as reduction in MTA hydrolysis at 5 uM measured after 40 mins in presence of xanthine oxidase.

The next test relates to Helicobacter pylori. Nature of the test: Binding affinity to recombinant Helicobacter pylori MTAN expressed in Escherichia coli BL21(DE3) assessed as reduction in MTA hydrolysis at 5 uM measured after 40 mins in presence of xanthine oxidase.

The structures appear in SMILES notation. Calls of active or inactive are those of the source. The rule behind the calls is not given here.

What is called Kd is the free concentration of one partner at which half of the binding sites on the other are occupied at equilibrium, for simple one-to-one binding.

On to `C=CCn1cc(CSC[C@H]2CN(Cc3c[nH]c4c(N)ncnc34)C[C@@H]2O)nn1`, for which the Kd in test [1] came to 70 nM; in test [2], 0.288 nM. Moreover, in test [3], the Selectivity ratio came out at 243.
Consider `C=CCn1cc(CCCSC[C@H]2CN(Cc3c[nH]c4c(N)ncnc34)C[C@@H]2O)nn1`, for which the Kd was determined as 2.4 nM in test [1] and 0.026 nM in test [2]. Moreover, the Selectivity ratio in test [3] is 92.3.
As for `C#CCCCSC[C@H]1CN(Cc2c[nH]c3c(N)ncnc23)C[C@@H]1O`, the figures for the equilibrium dissociation constant (Kd) in test [1] and in test [2] were 0.94 nM and 0.026 nM, respectively. In addition, the Selectivity ratio in test [3] came out at 36.2.
Regarding `CSC[C@H]1CN(Cc2c[nH]c3c(=O)[nH]ccc23)C[C@@H]1O`, the outcome (in test [4]; in the test on Helicobacter pylori) was inactive.
In the case of `Cn1cc(CSC[C@H]2CN(Cc3c[nH]c4c(N)ncnc34)C[C@@H]2O)nn1`, the values for the Kd in test [1] and in test [2] were 66 nM and 0.274 nM, respectively. Moreover, the Selectivity ratio in test [3] was 241.
With `CSC[C@H]1CN(Cc2c[nH]c3c(N)nccc23)C[C@@H]1O`, the figures for the Kd in test [1] and in test [2] were 31.9 nM and 10.3 nM, respectively. Also, in test [3], the Selectivity ratio came to 3.1.
For the compound `Nc1ncnc2c(CN3C[C@H](CSCCCc4cn(Cc5ccccc5)nn4)[C@@H](O)C3)c[nH]c12`, the figures for the Kd in test [1] and in test [2] were 1.4 nM and 0.036 nM, respectively. The Selectivity ratio in test [3] was found to be 38.9.
For the compound `CCCCn1cc(CSC[C@H]2CN(Cc3c[nH]c4c(N)ncnc34)C[C@@H]2O)nn1`, the Kd was found to be 37 nM in test [1] and 0.373 nM in test [2]. For the same compound, the Selectivity ratio in test [3] was 99.2.
On to `Nc1ncnc2c(CN3C[C@H](CSc4ncccn4)[C@@H](O)C3)c[nH]c12`, for which the Kd in test [1] stood at 13 nM; in test [2] it was 0.058 nM. For the same compound, the Selectivity ratio in test [3] was 224.
With `C#CCSC[C@H]1CN(Cc2c[nH]c3c(N)ncnc23)C[C@@H]1O`, the Kd worked out at 0.63 nM in test [1] and 0.055 nM in test [2]. In addition, the Selectivity ratio in test [3] was 11.5.
Turning to `Nc1ncnc2c(CN3C[C@H](CSCc4cn(Cc5ccccc5)nn4)[C@@H](O)C3)c[nH]c12`, the Kd in test [1] came out at 13 nM; in test [2] it was 0.073 nM. In addition, the Selectivity ratio in test [3] is 178.
Taken in the same sequence, the figures for `Cn1cc(CCCSC[C@H]2CN(Cc3c[nH]c4c(N)ncnc34)C[C@@H]2O)nn1` were 3 nM, 0.025 nM and 120.
Take `CCCCn1cc(CCCSC[C@H]2CN(Cc3c[nH]c4c(N)ncnc34)C[C@@H]2O)nn1`: the figures for the Kd in test [1] and in test [2] were 1.3 nM and 0.028 nM, respectively. Also, in test [3], the Selectivity ratio is 46.4.
For the compound `CSC[C@H]1CN(Cc2[nH]nc3c(N)ncnc23)C[C@@H]1O`, the Kd in test [1] came out at 19 nM; in test [2], 0.235 nM. In addition, in test [3], the Selectivity ratio stood at 80.9.
As to `O=c1[nH]ccc2c(CN3C[C@H](CO)[C@@H](O)C3)c[nH]c12`, the result (in test [4]; in the test on Helicobacter pylori) was inactive.
